From ChEMBL document CHEMBL1153955, “Indolylarylsulfones bearing natural and unnatural amino acids. Discovery of potent inhibitors of HIV-1 non-nucleoside wild type and resistant mutant strains reverse transcriptase and coxsackie B4 virus” (J Med Chem, 2009)

Key:
[1] = system: Feline coronavirus; test: Antiviral activity against Feline coronavirus in feline […] cells assessed as inhibition of virus-induced cytopathicity; type: functional, organism-based; details: Alphacoronavirus 1
[2] = system: Vaccinia virus; test: Antiviral activity against Vaccinia virus Lederle in human HEL cells assessed as protection against virus-induced cytopathicity; type: functional, organism-based; details: Orthopoxvirus vaccinia
[3] = system: Sindbis virus; test: Antiviral activity against Sindbis virus in african green monkey Vero cells assessed as protection against virus-induced cytopathicity; type: functional, organism-based
Procedure, shortened: (§1)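 Confluent cell monolayers inoculated with 100 CCID₅₀ virus. After 1-2 h adsorption, residual virus removed and cultures incubated with varying compound concentrations. Cytopathicity scored once it reached completion in untreated infected controls. EC₅₀ = dose reducing virus-induced cytopathogenicity by 50%.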

[4] = system: Influenza B virus; test: Antiviral activity against influenza B virus in MDCK cells assessed as reduction of virus-induced cytopathicity by MTS method; type: functional, organism-based
[5] = system: Human alphaherpesvirus 1; test: Antiviral activity against thymidine kinase deficient and acyclovir resistant HSV1 KOS in human HEL cells assessed as protection against virus-induced cytopathicity; type: functional, organism-based; details: Human alphaherpesvirus 1, KOS
[6] = biological target: Human immunodeficiency virus type 1 reverse transcriptase (Human immunodeficiency virus 1, UniProt Q72547); test: Inhibition of HIV1 reverse transcriptase p66/p51; details: read-out: IC50
[7] = system: Influenza A virus; test: Antiviral activity against influenza H1N1 virus in MDCK cells assessed as reduction of virus-induced cytopathicity by MTS method; type: functional, organism-based; details: Influenza A virus, H1N1, MDCK
[8] = system: Felid alphaherpesvirus 1; test: Antiviral activity against Feline herpesvirus in feline […] cells assessed as inhibition of virus-induced cytopathicity; type: functional, organism-based
[9] = system: Coxsackievirus B4; test: Antiviral activity against Coxsackievirus B4 in african green monkey Vero cells assessed as protection against virus-induced cytopathicity; type: functional, organism-based; details: Enterovirus B; procedure, shortened: as §1
[10] = biological target: Human immunodeficiency virus type 1 reverse transcriptase (Human immunodeficiency virus 1, UniProt Q72547, L100I); test: Inhibition of HIV1 reverse transcriptase p66/p51 L100I mutant; details: read-out: IC50
Procedure, shortened: (§2)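 Substrate was 0.5 µg poly(rA)/oligo(dT) 10:1 (0.3 µM 3′-OH ends) with 10 µM [³H]dTTP, at 37 °C. Acid-precipitable radioactivity was counted on GF/C filters after TCA washes.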

[11] = system: Human alphaherpesvirus 1; test: Antiviral activity against HSV1 KOS in human HEL cells assessed as protection against virus-induced cytopathicity; type: functional, organism-based; details: Human alphaherpesvirus 1, KOS
[12] = system: Influenza A virus H3N2; test: Antiviral activity against influenza H3N2 virus in MDCK cells assessed as reduction of virus-induced cytopathicity by visual cytopathic effect scoring method; type: functional, organism-based
[13] = Cytotoxicity against feline CRFK cells by MTS assay; type: cell-based, Felis catus; details: cat
[14] = system: Respiratory syncytial virus; test: Antiviral activity against RSV Long in human HeLa cells assessed as protection against virus-induced cytopathicity; type: functional, organism-based; procedure, shortened: as §1
[15] = system: Influenza A virus H3N2; test: Antiviral activity against influenza H3N2 virus in MDCK cells assessed as reduction of virus-induced cytopathicity by MTS method; type: functional, organism-based
[16] = Cytotoxicity against human HEL cells assessed as drug level causing microscopically detectable alteration of normal cell morphology after 3 days; type: cell-based
[17] = Cytotoxicity against african green monkey Vero cells assessed as drug level causing microscopically detectable alteration of normal cell morphology after 3 days; type: cell-based; details: chlorocebus sabaeus
Procedure, shortened: (§3)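 Serial compound dilutions added to confluent HeLa or Vero monolayers. MCC = minimum concentration causing microscopically detectable alteration of cell morphology after 3 days of incubation.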

[18] = biological target: Human immunodeficiency virus type 1 reverse transcriptase (Human immunodeficiency virus 1, UniProt Q72547, K103N); test: Inhibition of HIV1 reverse transcriptase p66/p51 K103N mutant; details: read-out: IC50; procedure, shortened: as §2
[19] = system: L1210; test: Antiproliferative activity against mouse L1210 cells after 2 days; type: cell-based; details: L1210, 48 h
Procedure, shortened: (§4)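 Cells seeded at 5 × 10⁴ to 7.5 × 10⁴ cells/200 µL with or without serial compound dilutions; incubated at 37 °C for 2 days (L1210) or 3 days (Molt4/C8, CEM). Cell numbers counted with a Coulter counter. CC₅₀ = concentration reducing proliferation by 50% versus untreated controls, read from plots of cell number (% of control) against concentration. Means of at least two independent experiments.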

[20] = system: Human respirovirus 3; test: Antiviral activity against Parainfluenza virus type 3 in african green monkey Vero cells assessed as protection against virus-induced cytopathicity; type: functional, organism-based; details: Human respirovirus 3, Vero; procedure, shortened: as §1
[21] = system: Human immunodeficiency virus 1; test: Antiviral activity against HIV1 3B in human CEM cells assessed as protection against virus-induced cytopathicity after 4 days; type: functional, organism-based; details: Human immunodeficiency virus 1, 3B, CCRF-CEM, 96 h
Procedure, shortened: (§5)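 CEM cells (~3 × 10⁵ cells/mL) infected with ~100 CCID₅₀ per mL of HIV-1 (IIIB) or HIV-2 (ROD), then seeded into wells containing compound dilutions. After 4 days at 37 °C, syncytium (giant cell) formation was examined microscopically. EC₅₀ = concentration protecting CEM cells from HIV cytopathicity by 50%.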

[22] = system: Punta Toro virus; test: Antiviral activity against Punta Toro virus in african green monkey Vero cells assessed as protection against virus-induced cytopathicity; type: functional, organism-based; procedure, shortened: as §1
[23] = biological target: Human immunodeficiency virus type 1 reverse transcriptase (Human immunodeficiency virus 1, UniProt Q72547, Y181I); test: Inhibition of HIV1 reverse transcriptase p66/p51 Y181I mutant; details: read-out: IC50; procedure, shortened: as §2
[24] = Cytotoxicity against human HeLa cells assessed as drug level causing microscopically detectable alteration of normal cell morphology after 3 days; type: cell-based; procedure, shortened: as §3
[25] = system: Vesicular stomatitis virus; test: Antiviral activity against VSV in human HeLa cells assessed as protection against virus-induced cytopathicity; type: functional, organism-based
[26] = system: Influenza B virus; test: Antiviral activity against influenza B virus in MDCK cells assessed as reduction of virus-induced cytopathicity by visual cytopathic effect scoring method; type: functional, organism-based
[27] = system: Mammalian orthoreovirus 1; test: Antiviral activity against Reovirus 1 in african green monkey Vero cells assessed as protection against virus-induced cytopathicity; type: functional, organism-based; details: Mammalian orthoreovirus 1, Vero; procedure, shortened: as §1
[28] = Antiproliferative activity against human Molt4/C8 cells after 3 days; type: cell-based; details: MOLT-4, 72 h; procedure, shortened: as §4
[29] = system: Human immunodeficiency virus 2; test: Antiviral activity against HIV2 ROD in human CEM cells assessed as protection against virus-induced cytopathicity after 4 days; type: functional, organism-based; details: Human immunodeficiency virus 2, ROD, CCRF-CEM, 96 h; procedure, shortened: as §5
[30] = Cytotoxicity against MDCK cells assessed as drug level causing microscopically detectable alteration of normal cell morphology; type: cell-based, Canis lupus familiaris; details: dog
[31] = system: CCRF-CEM; test: Antiproliferative activity against human CEM cells after 3 days; type: cell-based; details: 72 h; procedure, shortened: as §4
[32] = system: Human alphaherpesvirus 2; test: Antiviral activity against HSV2 G in human HEL cells assessed as protection against virus-induced cytopathicity; type: functional, organism-based; details: Human alphaherpesvirus 2, strain G; procedure, shortened: as §1
[33] = system: Coxsackievirus B4; test: Antiviral activity against Coxsackievirus B4 in human HeLa cells assessed as protection against virus-induced cytopathicity; type: functional, organism-based; details: Enterovirus B; procedure, shortened: as §1
[34] = system: Influenza A virus; test: Antiviral activity against influenza H1N1 virus in MDCK cells assessed as reduction of virus-induced cytopathicity by visual cytopathic effect scoring method; type: functional, organism-based
[35] = system: Vesicular stomatitis virus; test: Antiviral activity against VSV in human HEL cells assessed as protection against virus-induced cytopathicity; type: functional, organism-based
[36] = Cytotoxicity against MDCK cells by MTS assay; type: cell-based, Canis lupus familiaris; details: dog

Cc1cc(C)cc(S(=O)(=O)c2c(C(=O)NCCC(N)=O)[nH]c3ccc(Cl)c(F)c23)c1
EC50 [1]: > 20 µM
EC50 [2]: > 20 µM
EC50 [3]: > 20 µM
EC50 [4]: > 20 µM
EC50 [5]: > 20 µM
IC50 [6]: 0.034 µM
EC50 [7]: > 20 µM
EC50 [8]: > 20 µM
EC50 [9]: > 20 µM
IC50 [10]: 0.13 µM
EC50 [11]: > 20 µM
EC50 [12]: > 20 µM
CC50 [13]: 45.3 µM
EC50 [14]: 16 µM
EC50 [15]: > 20 µM
MCC at 72 h [16]: 100 µM
MCC at 72 h [17]: 100 µM
IC50 [18]: 0.783 µM
IC50 [19]: 42 µM
EC50 [20]: > 20 µM
EC50 [21]: 0.002 µM
EC50 [22]: > 20 µM
IC50 [23]: 7.16 µM
MCC at 72 h [24]: 100 µM
EC50 [25]: > 20 µM
EC50 [26]: > 20 µM
EC50 [27]: > 20 µM
IC50 [28]: 33 µM
EC50 [29]: > 10 µM
MCC [30]: 100 µM
IC50 [31]: 30 µM
EC50 [32]: > 20 µM
EC50 [33]: 9 µM
EC50 [34]: > 20 µM
EC50 [35]: > 20 µM
CC50 [36]: 24.3 µM

Cc1cc(C)cc(S(=O)(=O)c2c(C(=O)NC(C)C(N)=O)[nH]c3ccc(Br)cc23)c1 (stereo not drawn)
EC50 [1]: > 4 µM
EC50 [2]: > 4 µM
EC50 [3]: > 4 µM
EC50 [4]: > 800 µM
EC50 [5]: > 4 µM
IC50 [6]: 0.016 µM
EC50 [7]: > 800 µM
EC50 [8]: > 4 µM
EC50 [9]: > 4 µM
IC50 [10]: 0.041 µM
EC50 [11]: > 4 µM
EC50 [12]: > 800 µM
CC50 [13]: 9.2 µM
EC50 [14]: 4 µM
EC50 [15]: > 800 µM
MCC at 72 h [16]: 20 µM
MCC at 72 h [17]: 20 µM
IC50 [18]: 0.509 µM
IC50 [19]: 10 µM
EC50 [20]: > 4 µM
EC50 [21]: 0.0019 µM
EC50 [22]: > 4 µM
IC50 [23]: 1.81 µM
MCC at 72 h [24]: 20 µM
EC50 [25]: > 4 µM
EC50 [26]: > 800 µM
EC50 [27]: > 4 µM
IC50 [28]: 8.7 µM
EC50 [29]: > 10 µM
MCC [30]: 4 µM
IC50 [31]: 10 µM
EC50 [32]: > 4 µM
EC50 [33]: 2 µM
EC50 [34]: > 800 µM
EC50 [35]: > 4 µM
CC50 [36]: 1.7 µM

Cc1cc(C)cc(S(=O)(=O)c2c(C(=O)NCCS(N)(=O)=O)[nH]c3ccc(Br)cc23)c1
EC50 [1]: > 4 µM
EC50 [2]: > 4 µM
EC50 [3]: > 20 µM
EC50 [4]: > 800 µM
EC50 [5]: > 4 µM
IC50 [6]: 0.002 µM
EC50 [7]: > 800 µM
EC50 [8]: > 4 µM
EC50 [9]: 12 µM
IC50 [10]: 0.013 µM
EC50 [11]: > 4 µM
EC50 [12]: > 800 µM
CC50 [13]: 11.9 µM
EC50 [14]: > 4 µM
EC50 [15]: > 800 µM
MCC at 72 h [16]: 20 µM
MCC at 72 h [17]: ≥ 20 µM
IC50 [18]: 0.529 µM
IC50 [19]: 17 µM
EC50 [20]: > 20 µM
EC50 [21]: 0.001 µM
EC50 [22]: > 20 µM
IC50 [23]: > 40 µM
MCC at 72 h [24]: 20 µM
EC50 [25]: > 4 µM
EC50 [26]: > 800 µM
EC50 [27]: > 20 µM
IC50 [28]: 11 µM
EC50 [29]: > 10 µM
MCC [30]: 4 µM
IC50 [31]: 14 µM
EC50 [32]: > 4 µM
EC50 [33]: ≥ 4 µM
EC50 [34]: > 800 µM
EC50 [35]: > 4 µM
CC50 [36]: 1.9 µM
